# Measurements: ChEMBL document CHEMBL1156796, “Design, synthesis, and antihepatitis B virus activities of novel 2-pyridone derivatives” (J Med Chem, 2010)
# System: Hepatitis B virus
# Experiment: Antiviral activity against HBV infected in human HepG2(2.2.15) cells assessed as inhibition of HBsAg level after 9 days by ELISA
# Type: functional, organism-based
# Settings: HepG2 2.2.15, 216 h
row,IC50,SMILES
1,> 139 µM,CCCn1cc(C(=O)c2ccc(OC)cc2O)ccc1=O
2,98 µM,C=CC/N=C(\c1ccc(=O)n(CC=C)c1)c1ccc(OC)cc1O
3,276 µM,C=CCn1cc(C(=O)c2ccc(OC)cc2O)ccc1=O
4,29 µM,CCCCC/N=C(\c1ccc(=O)n(CCCCC)c1)c1ccc(OC)cc1O
5,> 114 µM,COc1ccc(-n2cc(C(=O)c3ccc(OC)cc3O)ccc2=O)cc1
6,> 122 µM,COc1ccc(/C(=N/C(C)C)c2ccc(=O)n(C(C)C)c2)c(O)c1
7,> 118 µM,COc1ccc(C(=O)c2ccc(=O)n(-c3ccc(F)cc3)c2)c(O)c1
8,176 µM,COc1ccc(C(=O)c2ccc(=O)n(-c3ccccc3)c2)c(O)c1
9,> 114 µM,COc1ccc(C(=O)c2ccc(=O)n(-c3ccccc3OC)c2)c(O)c1

# System: not listed separately
# Experiment: Cytotoxicity against human HepG2(2.2.15) cells
# Type: cell-based
# Settings: not given
row,SMILES,CC50
1,CCCn1cc(C(=O)c2ccc(OC)cc2O)ccc1=O,131 µM
2,C=CC/N=C(\c1ccc(=O)n(CC=C)c1)c1ccc(OC)cc1O,20 µM
3,C=CCn1cc(C(=O)c2ccc(OC)cc2O)ccc1=O,232 µM
4,CCCCC/N=C(\c1ccc(=O)n(CCCCC)c1)c1ccc(OC)cc1O,98 µM
5,COc1ccc(-n2cc(C(=O)c3ccc(OC)cc3O)ccc2=O)cc1,346 µM
6,COc1ccc(/C(=N/C(C)C)c2ccc(=O)n(C(C)C)c2)c(O)c1,> 122 µM
7,COc1ccc(C(=O)c2ccc(=O)n(-c3ccc(F)cc3)c2)c(O)c1,> 118 µM
8,COc1ccc(C(=O)c2ccc(=O)n(-c3ccccc3)c2)c(O)c1,179 µM
9,COc1ccc(C(=O)c2ccc(=O)n(-c3ccccc3OC)c2)c(O)c1,> 114 µM

# System: Hepatitis B virus
# Experiment: Antiviral activity against HBV infected in human HepG2(2.2.15) cells assessed as inhibition of HBV DNA replication after 9 days by PCR
# Type: functional, organism-based
# Settings: Hepatitis B virus, HepG2 2.2.15, 216 h; read-out: IC50
row,IC50,SMILES
1,33.3 µM,CCCn1cc(C(=O)c2ccc(OC)cc2O)ccc1=O
2,12 µM,C=CC/N=C(\c1ccc(=O)n(CC=C)c1)c1ccc(OC)cc1O
3,101 µM,C=CCn1cc(C(=O)c2ccc(OC)cc2O)ccc1=O
4,30 µM,CCCCC/N=C(\c1ccc(=O)n(CCCCC)c1)c1ccc(OC)cc1O
5,5.2 µM,COc1ccc(-n2cc(C(=O)c3ccc(OC)cc3O)ccc2=O)cc1
6,> 122 µM,COc1ccc(/C(=N/C(C)C)c2ccc(=O)n(C(C)C)c2)c(O)c1
7,98.3 µM,COc1ccc(C(=O)c2ccc(=O)n(-c3ccc(F)cc3)c2)c(O)c1
8,20 µM,COc1ccc(C(=O)c2ccc(=O)n(-c3ccccc3)c2)c(O)c1
9,76 µM,COc1ccc(C(=O)c2ccc(=O)n(-c3ccccc3OC)c2)c(O)c1

# System: not listed separately
# Experiment: Selectivity index, ratio of CC50 for human HepG2(2.2.15) cells to IC50 for HBV infected in human HepG2(2.2.15) cells assessed as inhibition of HBV DNA replication
# Type: functional
# Settings: not given
row,SMILES,Ratio CC50/IC50
1,CCCn1cc(C(=O)c2ccc(OC)cc2O)ccc1=O,3.93
2,C=CC/N=C(\c1ccc(=O)n(CC=C)c1)c1ccc(OC)cc1O,1.67
3,C=CCn1cc(C(=O)c2ccc(OC)cc2O)ccc1=O,2.3
4,CCCCC/N=C(\c1ccc(=O)n(CCCCC)c1)c1ccc(OC)cc1O,3.27
5,COc1ccc(-n2cc(C(=O)c3ccc(OC)cc3O)ccc2=O)cc1,66.54
6,COc1ccc(C(=O)c2ccc(=O)n(-c3ccc(F)cc3)c2)c(O)c1,>1.2
7,COc1ccc(C(=O)c2ccc(=O)n(-c3ccccc3)c2)c(O)c1,8.95
8,COc1ccc(C(=O)c2ccc(=O)n(-c3ccccc3OC)c2)c(O)c1,>1.5

# System: not listed separately
# Experiment: Selectivity index, ratio of CC50 for human HepG2(2.2.15) cells to IC50 for HBV infected in human HepG2(2.2.15) cells assessed as inhibition of HBeAg
# Type: functional
# Settings: not given
row,SMILES,Ratio CC50/IC50
1,CCCn1cc(C(=O)c2ccc(OC)cc2O)ccc1=O,2.83
2,C=CC/N=C(\c1ccc(=O)n(CC=C)c1)c1ccc(OC)cc1O,0.5
3,C=CCn1cc(C(=O)c2ccc(OC)cc2O)ccc1=O,4
4,CCCCC/N=C(\c1ccc(=O)n(CCCCC)c1)c1ccc(OC)cc1O,19.6
5,COc1ccc(-n2cc(C(=O)c3ccc(OC)cc3O)ccc2=O)cc1,1.56
6,COc1ccc(/C(=N/C(C)C)c2ccc(=O)n(C(C)C)c2)c(O)c1,>2.26
7,COc1ccc(C(=O)c2ccc(=O)n(-c3ccccc3)c2)c(O)c1,2.36
8,COc1ccc(C(=O)c2ccc(=O)n(-c3ccccc3OC)c2)c(O)c1,>2.3

# System: Hepatitis B virus
# Experiment: Antiviral activity against HBV infected in human HepG2(2.2.15) cells assessed as inhibition of HBeAg level after 9 days by ELISA
# Type: functional, organism-based
# Settings: HepG2 2.2.15, 216 h
row,IC50,SMILES
1,46.3 µM,CCCn1cc(C(=O)c2ccc(OC)cc2O)ccc1=O
2,40 µM,C=CC/N=C(\c1ccc(=O)n(CC=C)c1)c1ccc(OC)cc1O
3,58 µM,C=CCn1cc(C(=O)c2ccc(OC)cc2O)ccc1=O
4,5 µM,CCCCC/N=C(\c1ccc(=O)n(CCCCC)c1)c1ccc(OC)cc1O
5,222 µM,COc1ccc(-n2cc(C(=O)c3ccc(OC)cc3O)ccc2=O)cc1
6,54 µM,COc1ccc(/C(=N/C(C)C)c2ccc(=O)n(C(C)C)c2)c(O)c1
7,> 118 µM,COc1ccc(C(=O)c2ccc(=O)n(-c3ccc(F)cc3)c2)c(O)c1
8,76 µM,COc1ccc(C(=O)c2ccc(=O)n(-c3ccccc3)c2)c(O)c1
9,49 µM,COc1ccc(C(=O)c2ccc(=O)n(-c3ccccc3OC)c2)c(O)c1

# System: not listed separately
# Experiment: Selectivity index, ratio of CC50 for human HepG2(2.2.15) cells to IC50 for HBV infected in human HepG2(2.2.15) cells assessed as inhibition of HBsAg
# Type: functional
# Settings: not given
# In short: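 MTT at 5 g/L added 4 h before lysis in 10% SDS/50% DMF, pH 7.2, with OD read at 570 nm. IC50: HBsAg in day-9 supernatants measured by ELISA. SI = CC50/IC50.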
row,SMILES,Ratio CC50/IC50
1,C=CC/N=C(\c1ccc(=O)n(CC=C)c1)c1ccc(OC)cc1O,0.2
2,C=CCn1cc(C(=O)c2ccc(OC)cc2O)ccc1=O,0.84
3,CCCCC/N=C(\c1ccc(=O)n(CCCCC)c1)c1ccc(OC)cc1O,3.38
4,COc1ccc(C(=O)c2ccc(=O)n(-c3ccccc3)c2)c(O)c1,1.02
